Results: ChEMBL document CHEMBL3272061, “Experiments of synthesis of dl-camptothecin. 4. Synthesis and antileukemic activity of dl-camptothecin analogues” (J Med Chem, 1976)
Active and inactive are the calls of the source. No cut-off for these calls is given here.

How the values were obtained:
L1210 [1] = test: Antileukemic activity against mouse L1210 cells allografted in BDF1 mouse assessed as host survival at 5.56 umol/kg, ip after 30 days; type: functional, organism-based
How it was run: (§1)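 BDF1 mice, 5 weeks old, were inoculated ip with 5×10^5 L1210 cells in 0.1 ml saline. Test groups were 4 male and 4 female mice; controls were 5 male and 5 female. Insoluble compounds were suspended in vehicle. Dosing was ip, either once on the day after inoculation or daily for 5 days. Read-out was increase in life span over controls. Mice alive beyond 30 days were counted as 30 days and scored as survivors.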

L1210 [2] = test: Antileukemic activity against mouse L1210 cells allografted in BDF1 mouse assessed as increase in life span of host at 26 umol/kg, ip relative to control; type: functional
How it was run: (§2)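 BDF1 mice, 5 weeks old, were inoculated ip with 5×10^5 L1210 cells; test groups had 4 males and 4 females, controls 5 males and 5 females. A single ip dose was given on the day after inoculation, as a suspension in vehicle for the insoluble compounds. Read-out was increase in life span over controls, with survivors past 30 days counted as 30 days.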

L1210 [3] = test: Antileukemic activity against mouse L1210 cells allografted in BDF1 mouse assessed as increase in life span of host at 65.1 umol/kg, ip relative to control; type: functional; how it was run: as §2
[4] = Solubility of the compound; type: physicochemical
L1210 [5] = test: Antileukemic activity against mouse L1210 cells allografted in BDF1 mouse assessed as host survival at 130 umol/kg, ip after 30 days; type: functional, organism-based
How it was run: (§3)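 BDF1 mice, 5 weeks old; test groups four males + four females, controls five + five. 5×10^5 L1210 cells in 0.1 ml saline given ip. Compound, suspended in suspending vehicle (sodium salt dissolved), injected ip once on the day after inoculation. Survival followed to 30 days; mice surviving beyond 30 days counted as 30 days and scored as survivor fraction; activity as increased life span over controls.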

L1210 [6] = test: Antileukemic activity against mouse L1210 cells allografted in BDF1 mouse assessed as host survival at 26 umol/kg, ip after 30 days; type: functional, organism-based; how it was run: as §3
L1210 [7] = test: Antileukemic activity against mouse L1210 cells allografted in BDF1 mouse assessed as increase in life span of host at 130 umol/kg, ip relative to control; type: functional; how it was run: as §1
L1210 [8] = test: Antileukemic activity against mouse L1210 cells allografted in BDF1 mouse assessed as host survival at 65.1 umol/kg, ip after 30 days; type: functional, organism-based; how it was run: as §3
L1210 [9] = test: Antileukemic activity against mouse L1210 cells allografted in BDF1 mouse assessed as host survival at 5.58 umol/kg, ip after 30 days; type: functional, organism-based; conditions: 5.56 umol/kg, in the assay text read “5.56 umol/kg” for “5.58 umol/kg”; how it was run: as §3
L1210 [10] = test: Antileukemic activity against mouse L1210 cells allografted in BDF1 mouse assessed as host survival at 139 umol/kg, ip after 30 days; type: functional, organism-based; how it was run: as §1
L1210 [11] = test: Antileukemic activity against mouse L1210 cells allografted in BDF1 mouse assessed as increase in life span of host at 69.4 umol/kg, ip relative to control; type: functional; how it was run: as §2
L1210 [12] = test: Antileukemic activity against mouse L1210 cells allografted in BDF1 mouse assessed as host survival at 27.8 umol/kg, ip after 30 days; type: functional, organism-based; how it was run: as §1
L1210 [13] = test: Antileukemic activity against mouse L1210 cells allografted in BDF1 mouse assessed as host survival at 69.4 umol/kg, ip after 30 days; type: functional, organism-based; how it was run: as §3
L1210 [14] = test: Antileukemic activity against mouse L1210 cells allografted in BDF1 mouse assessed as increase in life span of host at 139 umol/kg, ip relative to control; type: functional; how it was run: as §1
L1210 [15] = test: Antileukemic activity against mouse L1210 cells allografted in BDF1 mouse assessed as host survival at 5 umol/kg, sc qd for 5 days measured after 30 days; type: functional, organism-based
L1210 [16] = test: Antileukemic activity against mouse L1210 cells allografted in BDF1 mouse assessed as host survival at 25 umol/kg, sc qd for 5 days measured after 30 days; type: functional, organism-based
L1210 [17] = test: Antileukemic activity against mouse L1210 cells allografted in BDF1 mouse assessed as host survival at 5 umol/kg, ip qd for 5 days measured after 30 days; type: functional, organism-based; how it was run: as §1
L1210 [18] = test: Antileukemic activity against mouse L1210 cells allografted in BDF1 mouse assessed as host survival at 25 umol/kg, po qd for 4 days measured after 30 days; type: functional, organism-based
L1210 [19] = test: Antileukemic activity against mouse L1210 cells allografted in BDF1 mouse assessed as host survival at 12.5 umol/kg, ip qd for 5 days measured after 30 days; type: functional, organism-based; how it was run: as §1
L1210 [20] = test: Antileukemic activity against mouse L1210 cells allografted in BDF1 mouse assessed as host survival at 5 umol/kg, po qd for 5 days measured after 30 days; type: functional, organism-based
L1210 [21] = test: Antileukemic activity against mouse L1210 cells allografted in BDF1 mouse assessed as host survival at 12.5 umol/kg, po qd for 5 days measured after 30 days; type: functional, organism-based
L1210 [22] = test: Antileukemic activity against mouse L1210 cells allografted in BDF1 mouse assessed as host survival at 1 umol/kg, sc qd for 5 days measured after 30 days; type: functional, organism-based
L1210 [23] = test: Antileukemic activity against mouse L1210 cells allografted in BDF1 mouse assessed as host survival at 1 umol/kg, ip qd for 5 days measured after 30 days; type: functional, organism-based; how it was run: as §1
L1210 [24] = test: Antileukemic activity against mouse L1210 cells allografted in BDF1 mouse assessed as host survival at 132 umol/kg, ip after 30 days; type: functional, organism-based; how it was run: as §1
L1210 [25] = test: Antileukemic activity against mouse L1210 cells allografted in BDF1 mouse assessed as increase in life span of host at 132 umol/kg, ip relative to control; type: functional; how it was run: as §1
L1210 [26] = test: Antileukemic activity against mouse L1210 cells allografted in BDF1 mouse assessed as increase in life span of host at 65.8 umol/kg, ip relative to control; type: functional; how it was run: as §2
L1210 [27] = test: Antileukemic activity against mouse L1210 cells allografted in BDF1 mouse assessed as host survival at 65.8 umol/kg, ip after 30 days; type: functional, organism-based; how it was run: as §1
L1210 [28] = test: Antileukemic activity against mouse L1210 cells allografted in BDF1 mouse assessed as increase in life span of host at 26.3 umol/kg, ip relative to control; type: functional; how it was run: as §2
L1210 [29] = test: Antileukemic activity against mouse L1210 cells allografted in BDF1 mouse assessed as increase in life span of host at 5.56 umol/kg, ip relative to control; type: functional; how it was run: as §2
L1210 [30] = test: Antileukemic activity against mouse L1210 cells allografted in BDF1 mouse assessed as increase in life span of host at 27.8 umol/kg, ip relative to control; type: functional; how it was run: as §2

C=CCC1(CC=C)C(=O)OCc2c1cc1n(c2=O)Cc2cc3ccccc3nc2-1
Activity (L1210 [1]): inactive | ILS at 26 µmol/kg (L1210 [2]): -8% | ILS at 65.1 µmol/kg (L1210 [3]): 5% | solubility [4]: Insoluble | Activity (L1210 [5]): inactive | Activity (L1210 [6]): inactive | ILS at 130 µmol/kg (L1210 [7]): 1% | Activity (L1210 [8]): inactive

CCC1(CC)C(=O)OCc2c1cc1n(c2=O)Cc2cc3ccccc3nc2-1
Activity (L1210 [9]): inactive | Activity (L1210 [10]): inactive | ILS at 69.4 µmol/kg (L1210 [11]): 5% | Activity (L1210 [12]): inactive | solubility [4]: Insoluble | Activity (L1210 [13]): inactive | ILS at 139 µmol/kg (L1210 [14]): -11%

C=CCC1(O)C(=O)OCc2c1cc1n(c2=O)Cc2cc3ccccc3nc2-1 (stereo not drawn)
Activity (L1210 [15]): inactive | Activity (L1210 [16]): inactive | Activity (L1210 [17]): inactive | Activity (L1210 [18]): inactive | Activity (L1210 [19]): inactive | Activity (L1210 [20]): inactive | Activity (L1210 [21]): inactive | Activity (L1210 [22]): inactive | Activity (L1210 [23]): inactive

CCC1(O)C(=O)OCc2c1cc1n(c2=O)CC2Cc3ccccc3N(C=O)C12 (mixture of isomers)
Activity (L1210 [1]): inactive | Activity (L1210 [24]): inactive | ILS at 132 µmol/kg (L1210 [25]): -3% | solubility [4]: Insoluble | ILS at 65.8 µmol/kg (L1210 [26]): -9% | Activity (L1210 [27]): inactive | ILS at 26.3 µmol/kg (L1210 [28]): -6% | ILS at 5.56 µmol/kg (L1210 [29]): 34% | ILS at 27.8 µmol/kg (L1210 [30]): > 244%
